{"data": "Measurements of several laboratories", "note": "Lines come from different studies, so protocols differ."}
{"SMILES": "N#CC(=C1C=CC(=NOC(=O)OCc2ccccc2)C=C1)c1ccccc1", "organism": "Candida tropicalis", "test": "microbial growth, broth dilution", "test system": "ATCC13803", "conditions": "48 h", "quantity": "MIC", "result": "128 µg/mL"}
{"SMILES": "C=C[C@]1(C)C[C@@H](OC(=O)CS[C@@H]2C[C@H]3CC[C@@H](C2)N3C)[C@]2(C)[C@H](C)CC[C@]3(CCC(=O)[C@H]32)[C@@H](C)[C@@H]1O", "organism": "Streptococcus agalactiae", "test": "microbial growth", "conditions": "clinical isolate", "quantity": "MIC90", "result": "0.0312 µg/mL"}
{"SMILES": "CC(=O)ON=C1C=CC(=C(C#N)c2ccccc2)C=C1", "organism": "Candida tropicalis", "test": "microbial killing, broth dilution", "test system": "ATCC13803", "conditions": "48 h", "quantity": "MFC", "result": "4 µg/mL"}
{"SMILES": "C[C@@H]1[C@H](O)[C@@H](C)/C=C/C=C/C=C/C=C/C=C/C=C/C=C/[C@H](O[C@@H]2O[C@H](C)[C@@H](O)[C@H](N)[C@@H]2O)C[C@@H]2O[C@](O)(C[C@@H](O)C[C@@H](O)[C@H](O)CC[C@@H](O)C[C@@H](O)CC(=O)O[C@H]1C)C[C@H](O)[C@H]2C(=O)O", "organism": "Candida tropicalis", "test": "microbial growth, broth dilution", "test system": "CGMCC2", "conditions": "48 h", "quantity": "MIC", "result": "< 0.25 µM"}
{"SMILES": "C[C@@H]1[C@H](O)[C@@H](C)/C=C/C=C/C=C/C=C/C=C/C=C/C=C/[C@H](O[C@@H]2O[C@H](C)[C@@H](O)[C@H](N)[C@@H]2O)C[C@@H]2O[C@](O)(C[C@@H](O)C[C@@H](O)[C@H](O)CC[C@@H](O)C[C@@H](O)CC(=O)O[C@H]1C)C[C@H](O)[C@H]2C(=O)O", "organism": "Candida tropicalis", "test": "microbial growth, broth dilution", "test system": "ATCC13803", "conditions": "48 h", "quantity": "MIC", "result": "32 µg/mL"}
{"SMILES": "OC(Cn1cncn1)(Cn1cncn1)c1ccc(F)cc1F", "organism": "Candida tropicalis", "test": "microbial growth, broth dilution", "quantity": "MIC", "result": "8 µg/mL"}
{"SMILES": "NNC(=O)c1ccncc1", "organism": "Mycolicibacterium smegmatis", "test": "microbial growth", "quantity": "MIC90", "result": "17.7 µM"}
{"SMILES": "CC(=O)NC[C@H]1CN(c2ccc(N3CCOCC3)c(F)c2)C(=O)O1", "organism": "Streptococcus viridans", "test": "microbial growth", "conditions": "clinical isolate", "quantity": "MIC90", "result": "1 µg/mL"}
{"SMILES": "CC(=O)N1CCN(c2ccc(OCC3COC(Cn4ccnc4)(c4ccc(Cl)cc4Cl)O3)cc2)CC1 (stereo not shown)", "organism": "Candida tropicalis", "test": "microbial growth, broth dilution", "test system": "CGMCC2", "conditions": "48 h", "quantity": "MIC", "result": "1 µM"}
{"SMILES": "CO[C@H]1/C=C/O[C@@]2(C)Oc3c(C)c(O)c4c(O)c(c(/C=N/N5CCN(C)CC5)c(O)c4c3C2=O)NC(=O)/C(C)=C\\C=C\\[C@H](C)[C@H](O)[C@@H](C)[C@@H](O)[C@@H](C)[C@H](OC(C)=O)[C@@H]1C", "organism": "Mycolicibacterium smegmatis", "test": "microbial growth", "quantity": "MIC90", "result": "1.52 µM"}
